Bioassay records: PubChem BioAssay, Broad Institute
Shown are actives, neighbours in structure and some others; about 2.1% of the full set was active somewhere.
AF4-AF9 inh: inhibitors of AF4 peptide binding to AF9, primary screen, biochemical, AlphaScreen, biotin-AF4 peptide, FLAG-AF9, single point. inhibition, % at 10 µM. Protein AF-9 (Homo sapiens), P42568. hit rate 0.47% among 350,000. AID 651704, 2012;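 active means every replicate reaching a set inhibition limit, whatever the replicate mean, cut at about 25% in these data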;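 further: 0% = plate neutral control median and 100% = total signal loss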
PDI turbidity: inhibitors of human PDI, primary screen, biochemical, turbidity, single point, plate reader | Protein disulfide-isomerase (Homo sapiens), P07237 | PDI insulin aggregation turbidity, A650, 90 min | inhibition, % at 10 µM | hit rate 0.052% among 350,000 | AID 588391, 2011;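 active means mean inhibition across replicates of 30% or more, whatever share of single replicates reach that level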
FGF22 binding: binders of human FGF22 protein, primary screen, FGF22 synaptogenesis inhibitor project, biophysical, thermal shift, single point; AID 651658, 2012; Fibroblast growth factor 22 (Homo sapiens), Q9HCT0; activity (Tm shift, normalised), % at 9.99 µM; hit rate 1.5% among 340,000; recombinant FGF22 thermal shift, SYPRO orange fluorescence; percent of sucrose octasulfate shift, DMSO zero;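 active means mean Tm shift, scaled 0 neutral to 100 positive control, at about 1.3% or above, every replicate too, limit read from the data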
FN deposition inh: inhibitors of fibronectin matrix deposition, primary screen, AH1F cells, Alexa488-fibronectin fluorescence, plate reader; AH1F fibroblasts, overnight; inhibition, % at 12.6 µM; hit rate 0.086% among 350,000; AID 743247, 2014;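 active means mean inhibition across replicates of 30% or more, regardless of how many single replicates reach that level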;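 further: positive control wells lacked labelled fibronectin entirely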
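Schedule: 1 h cell adhesion before compound, then overnight fibronectin incubation; test system: AH1F fibroblast monolayer depositing Alexa488-labelled fibronectin into matrix; quantity: 10000 AH1F cells per well; probe or stimulus: fluorescent fibronectin at 24 nM final; signal: fluorescence, ex 485 nm, em 525 nm; evaluation: percent inhibition as loss of matrix-bound fibronectin fluorescence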
ERp5 inh: inhibitors of ERp5-driven insulin aggregation, primary screen, biochemical, turbidity, absorbance 650 nm, single point. 90 min. inhibition, % at 9.99 µM. hit rate 0.05% among 350,000. AID 651711, 2012;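 active means mean replicate inhibition above about 25%, with every replicate also reaching it, limit read from the data, passing the limit was not always enough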
Target sequence (Q15084 whole entry, looked up): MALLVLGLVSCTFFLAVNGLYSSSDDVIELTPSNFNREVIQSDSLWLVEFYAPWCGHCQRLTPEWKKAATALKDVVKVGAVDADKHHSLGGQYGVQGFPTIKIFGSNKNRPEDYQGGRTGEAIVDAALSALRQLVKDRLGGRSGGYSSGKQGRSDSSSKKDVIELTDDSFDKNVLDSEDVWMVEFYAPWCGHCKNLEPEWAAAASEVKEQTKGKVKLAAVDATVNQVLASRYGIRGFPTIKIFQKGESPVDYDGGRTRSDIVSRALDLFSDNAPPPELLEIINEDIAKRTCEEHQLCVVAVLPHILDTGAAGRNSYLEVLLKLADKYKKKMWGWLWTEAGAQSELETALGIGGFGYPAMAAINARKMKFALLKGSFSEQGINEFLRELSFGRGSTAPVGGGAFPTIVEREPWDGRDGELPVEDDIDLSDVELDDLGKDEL
ARNT-TACC3 inh: disruptors of ARNT/TACC3 protein interaction, primary screen, biochemical, AlphaScreen, single concentration. Transforming acidic coiled-coil-containing protein 3 (Homo sapiens), Q9Y6A5. AlphaScreen His-ARNT PAS-B/GST-TACC3 binding, luminescence; TACC3 fragment carries E629A point mutation. inhibition, % at 9.99 µM. hit rate 0.66% among 390,000. AID 623870, 2012;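 active means mean inhibition of replicates at least 50% and at least half of replicates each reaching 50%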;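 further: 0% = complete ARNT plus TACC3 wells and 100% = ARNT alone without TACC3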
The depositor's hits bear a star; . = no result shown.

SMILES | AF4-AF9 inh | PDI turbidity | FGF22 binding | FN deposition inh | ERp5 inh | ARNT-TACC3 inh
COc1cc(/C=C2/CC/C(=C/c3ccc(O)c(OC)c3)C2=O)ccc1O | . | 0 | 0 | 7 | 2 | -1
CCOC(=O)N/N=C/c1c(F)c(F)c(F)c(F)c1F | -5 | -9 | 44* | -28 | 1 | -5
Cc1nc(S/C(=C/c2ccc(OCc3ccc(C(=O)O)cc3)cc2)C(=O)O)n[nH]1 | -5 | 10 | 1.5* | -6 | -1 | 9
Oc1c(CN2CCCCC2)ccc2cccnc12 | 14 | -5 | -1 | -2 | 12 | 89*
COc1ccc(CNC(=O)C[C@@H]2C[C@@H]3c4cc(NC(=O)CC5CC5)ccc4O[C@@H]3[C@H](CO)O2)cc1 | . | . | 0 | 1 | . | -3
O=C(C[C@H]1C=C[C@H](NC(=O)Cc2cccnc2)[C@@H](CO)O1)NCc1ccc2c(c1)OCO2 | 0 | . | 0 | . | -2 | -10
COC(=O)c1scc(C)c1-n1ccc(C(=O)C(=O)N(C)C)c1 | -2 | -4 | 0 | -11 | -4 | .
CO[C@H]1CC[C@H]2CCN(C)C(=O)[C@H](C)[C@H](OC)CN(C)C(=O)c3cccc(C#N)c3OC[C@H]1O2 | -2 | . | 0 | 2 | 0 | -5
CCN1CCN(CCNC(=O)c2ccc3nc(-c4cccc(C)c4)c(-c4cccc(C)c4)nc3c2)CC1 | 28* | -12 | 0 | -5 | 6 | -25
O=C(O)CC1=C(Nc2ccccc2)C(=O)N(c2ccccc2)C1c1ccc(Br)cc1 (centres undefined) | 2 | 9 | 43* | 1 | -2 | 4
O=C(Cc1ccccc1)N[C@H]1C=C[C@@H](CC(=O)N2CCOCC2)O[C@@H]1CO | 2 | . | 0 | -1 | 0 | 7
CC(C)(C)CC(C)(C)N=C1Nc2ccccc2NC12C[C@H]1CCC(=O)N3CC[C@@H](C2)[C@@H]13 (some centres undefined) | 28* | -2 | -1 | 9 | -3 | 8
CCNc1nc(NCC)nc(C(=O)NN)n1 | . | -1 | . | 6 | . | 75*
O=C(Nc1cc(Cl)ccc1-n1cncn1)c1ccc(Br)o1 | -19 | -6 | 13* | 5 | 3 | 9
O=C(NC(=S)NNC(=O)c1ccccc1O)c1cccnc1 | -1 | 8 | 0 | 14 | -2 | 67*
C[C@H](CO)N1C[C@H](C)[C@@H](CN(C)C(=O)Nc2cccc3ccccc23)OCCCC[C@H](C)Oc2ccc(NS(=O)(=O)c3ccc(F)cc3)cc2C1=O | 1 | . | . | 3 | 1 | -5
CCCCN(C(=O)NC(=O)Nc1cc(C)ccc1C)S(C)(=O)=O | 3 | 6 | 0 | . | 16 | -11
CCCCCCSc1ccc([C@@H]2[C@H]3C(=O)N(CC)C(=O)[C@H]3[C@]3(C(=O)OC)CCCCN23)cc1OC | 48* | -2 | 1 | 5 | -1 | 6
CN(C)C(=O)C[C@H]1C[C@@H]2c3cc(NS(C)(=O)=O)ccc3O[C@@H]2[C@H](CO)O1 | -1 | . | 1 | 2 | 15 | -2
COc1ccc(Nc2nc(C)cc(C)c2C(N)=O)cc1 | . | -4 | . | . | . | 1
O=C1C(=C(I)I)c2ccccc2-c2ccccc21 | 1 | 0 | 0 | 55* | -2 | .
CCC(C)C(=O)Nc1ccc([N+](=O)[O-])cc1OC (centres undefined) | 2 | 2 | 43* | 11 | -5 | .
C[C@H](CO)N1C[C@H](C)[C@@H](CN(C)Cc2ccccc2)Oc2ccc(NC(=O)Nc3ccc(F)cc3)cc2C1=O | -5 | . | 0 | . | -5 | 4
COc1cc(S(=O)(=O)Nc2ccc3cn[nH]c3c2)ccc1Cl | -8 | 10 | 44* | 11 | 0 | 0
O=C/C=C/c1ccc(/C=C/c2ccccc2)cc1 | 0 | . | 0 | . | 2 | .
